Tests used:
[1] = molecular target: T1, Cyclooxygenase (Homo sapiens, UniProt P35354+P23219); assay: Inhibition of human platelet Prostaglandin G/H synthase at the concentration of 1 uM
Procedure, shortened: (§1)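 CO activity measured in human platelets. Percent inhibition at a single test concentration is compared with untreated control, with significance by ANOVA and Tukey's multiple comparisons test (p < 0.05).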

[2] = molecular target: T1, Cyclooxygenase; assay: Inhibition of human platelet Prostaglandin G/H synthase
[3] = Inhibition of human platelet Prostaglandin G/H synthase at the concentration of 10 uM; procedure, shortened: as §1
[4] = molecular target: T2, Polyunsaturated fatty acid 5-lipoxygenase (Homo sapiens) (UniProt P09917); assay: Inhibition of lipoxygenase at the concentration of 1 uM
T2 sequence (whole entry): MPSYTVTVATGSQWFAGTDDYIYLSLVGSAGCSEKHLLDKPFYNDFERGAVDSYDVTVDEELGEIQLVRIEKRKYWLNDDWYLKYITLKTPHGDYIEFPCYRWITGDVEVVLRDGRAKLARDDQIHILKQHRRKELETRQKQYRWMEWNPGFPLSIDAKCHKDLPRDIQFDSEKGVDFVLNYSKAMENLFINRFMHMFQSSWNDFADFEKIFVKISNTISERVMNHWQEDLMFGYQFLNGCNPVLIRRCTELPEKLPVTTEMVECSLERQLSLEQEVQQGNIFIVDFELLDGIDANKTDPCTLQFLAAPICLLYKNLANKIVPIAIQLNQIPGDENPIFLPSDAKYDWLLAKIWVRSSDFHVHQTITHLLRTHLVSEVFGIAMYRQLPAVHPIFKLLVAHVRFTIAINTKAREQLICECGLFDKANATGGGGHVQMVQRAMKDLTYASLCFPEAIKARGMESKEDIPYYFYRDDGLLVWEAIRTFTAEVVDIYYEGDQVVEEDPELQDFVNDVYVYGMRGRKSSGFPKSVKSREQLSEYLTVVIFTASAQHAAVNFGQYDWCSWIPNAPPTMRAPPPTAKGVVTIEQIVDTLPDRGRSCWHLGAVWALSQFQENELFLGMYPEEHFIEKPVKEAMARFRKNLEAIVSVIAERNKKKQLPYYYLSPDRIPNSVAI
Procedure, shortened: (§2)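 5-LO activity measured in human peripheral blood leukocytes. Percent inhibition at a single test concentration is compared with untreated control, with significance by ANOVA and Tukey's multiple comparisons test (p < 0.05).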

[5] = molecular target: T3, Polyunsaturated fatty acid 5-lipoxygenase (Homo sapiens, UniProt P09917); assay: Inhibition of human neutrophil 5-lipoxygenase
T3 sequence (P09917 whole entry): T2 sequence (whole entry)

[6] = molecular target: T2, Polyunsaturated fatty acid 5-lipoxygenase (Homo sapiens); assay: Inhibition of lipoxygenase at the concentration of 0.1 uM; procedure, shortened: as §2
[7] = molecular target: T2, Polyunsaturated fatty acid 5-lipoxygenase (Homo sapiens); assay: Inhibition of human neutrophil 5-lipoxygenase at the concentration of 0.1 uM; procedure, shortened: as §2
[8] = molecular target: T2, Polyunsaturated fatty acid 5-lipoxygenase (Homo sapiens); assay: Inhibition of human neutrophil 5-lipoxygenase at the concentration of 1 uM; procedure, shortened: as §2

| Structure (SMILES) | inhibition [1] | IC50 [2] | inhibition [3] | inhibition [4] | IC50 [5] | inhibition [6] | inhibition [7] | inhibition [8] |
| --- | --- | --- | --- | --- | --- | --- | --- | --- |
| Cc1cc(/C=C/c2c(F)cccc2F)cc(C)c1O | 73% | < 1 µM | 94% | 96% | < 1000 nM | 12% |  |  |
| C=CCc1cc(/C=C/c2cccs2)cc(C)c1O |  | 0.73 µM |  |  | 65 nM |  |  |  |
| CCCOc1ccc(/C=C/c2cc(C)c(O)c(C)c2)cc1 |  | 0.19 µM |  |  | < 1000 nM |  | 27% | 90% |
| Cc1cc(/C=C/c2ccccc2)cc(C)c1O |  | 4.2 µM |  |  | 100 nM |  |  |  |
| Cc1cc(C(=O)c2cccs2)cc(C)c1O | 60% | < 1 µM | 90% |  | > 1000 nM |  |  | 1% |
| Cc1cc(/C=C/c2csc3ccccc23)cc(C)c1O |  | 0.4 µM |  | 87% | < 1000 nM | 13% |  |  |
| Cc1ccc(C)c(/C=C/c2cc(C)c(O)c(C)c2)c1 |  | 1.3 µM |  |  | 240 nM |  |  |  |
| Cc1cc(/C=C/c2ccc(Cl)cc2)cc(C)c1O |  | 0.75 µM |  |  | 170 nM |  |  |  |
| Cc1ccc(/C=C/c2cc(C(C)(C)C)c(O)c(C(C)(C)C)c2)cc1 |  | 10 µM |  | 0% | > 1000 nM |  |  |  |
| Cc1cc(/C=C/c2cccs2)cc(F)c1O | 72% | < 1 µM | 95% |  | < 1000 nM |  | 18% | 90% |
| Cc1cc(CCc2ccc(F)cc2)cc(C)c1O |  | 0.3 µM |  | 44% | > 1000 nM |  |  |  |
| CCc1ccc(/C=C/c2cc(C)c(O)c(C)c2)cc1 |  | 0.51 µM |  |  | 590 nM |  |  |  |
| CC(C)c1cc(/C=C/c2cccs2)cc(C(C)C)c1O |  | < 1 µM |  |  | < 1000 nM |  | 14% | 94% |
| CCc1cc(/C=C/c2cccs2)cc(CC)c1O | 39% | < 10 µM | 96% |  | ~100 nM |  | 52% | 89% |
| Cc1cc(CCC(=O)c2ccc(F)cc2)cc(C)c1O | 29% | < 10 µM | 80% |  | > 1000 nM |  |  | 44% |
| Cc1cc(/C=C/c2ccc(Cl)s2)cc(C)c1O |  | 1.3 µM |  |  | < 1000 nM |  | 32% | 92% |
| Cc1cc(/C=C/c2ccccc2C(F)(F)F)cc(C)c1O | 76% | < 1 µM | 72% | 94% | < 1000 nM | 14% |  |  |
| Cc1cc(/C=C/c2ccccc2Br)cc(C)c1O | 84% | < 1 µM | 91% | 94% | < 1000 nM | 26% |  |  |
| Cc1cc(/C=C/C(=O)c2cccs2)cc(C)c1O | 37% | < 10 µM | 82% | 22% | > 1000 nM |  |  |  |
| Cc1cc(/C=C/c2cccs2)cc(Cl)c1O |  | 0.23 µM |  |  | < 1000 nM |  | 29% | 93% |
| Cc1cc(Cc2cccnc2)cc(C)c1O | 0% | > 10 µM | 7% |  | > 1000 nM |  |  | 5% |
| CCc1cc(/C=C/c2ccc(OC)cc2)cc(CC)c1O | 33% | < 10 µM | 80% |  | < 1000 nM |  | 15% | 90% |
| Cc1cc(/C=C/c2ccccc2OCc2ccccc2)cc(C)c1O | 45% | ~ 1 uM | 92% |  | < 1000 nM |  | 18% | 95% |
| Cc1cc(/C=C/c2cccnc2)cc(C)c1O |  | 11 µM |  |  | 370 nM |  |  |  |
| Cc1cc(/C=C/c2ccc(C(=O)O)cc2)cc(C)c1O | 0% | > 10 µM | 0% | 0% | > 1000 nM |  |  |  |
| Cc1ccc(/C=C/c2cc(C)c(O)c(C)c2)s1 |  | 0.78 µM |  |  | < 1000 nM |  | 26% | 87% |

| Structure (SMILES) | inhibition [1] | IC50 [2] | inhibition [3] | inhibition [4] | IC50 [5] | inhibition [6] | inhibition [7] | inhibition [8] |
| --- | --- | --- | --- | --- | --- | --- | --- | --- |
| COc1cc(/C=C/c2cccs2)cc(OC)c1O | 1% | < 10 µM | 86% |  | ~100 nM |  | 52% | 93% |
| CC(C)(C)c1cc(/C=C/c2ccc(F)cc2)cc(C(C)(C)C)c1O |  | 0.61 µM |  | 18% | > 1000 nM | 24% |  |  |
| COc1cc(/C=C/c2cccs2)cc(F)c1O | 42% | < 10 µM | 97% |  | < 1000 nM |  | 31% | 89% |
| CCc1cc(/C=C/c2ccc(C)cc2)cc(CC)c1O | 35% | < 10 µM | 73% | 91% | < 1000 nM | 21% |  |  |
| COc1ccc(/C=C/c2cc(C(C)(C)C)c(O)c(C(C)(C)C)c2)cc1 | 0% | > 10 µM | 5% |  | > 1000 nM |  |  | 0% |
| Cc1cc(/C=C/c2ccc(C(C)C)cc2)cc(C)c1O |  | 1.4 µM |  | 30% | > 1000 nM | 11% |  |  |
| CC(C)(C)c1cc(/C=C/c2cccs2)cc(C(C)(C)C)c1O |  | 0.034 µM |  |  | 1200 nM |  |  |  |
| Cc1cc(CCc2cccs2)cc(C)c1O |  | 0.11 µM |  |  | < 1000 nM |  | 11% | 67% |
| Cc1cc(C(=O)/C=C/c2cccs2)cc(C)c1O | 25% | < 10 µM | 82% | 0% | > 1000 nM |  |  |  |
| CCCC/C(=C\c1cc(C)c(O)c(C)c1)c1ccc(F)cc1 | 52% | 1 µM | 86% | 93% | < 1000 nM | 17% |  |  |
| CCCCOc1ccc(/C=C/c2cc(C)c(O)c(C)c2)cc1 | 32% | < 10 µM | 67% |  | ~1000 nM |  | 7% | 53% |
| Cc1cc(/C=C/c2ccncc2)cc(C)c1O | 0% | > 10 µM | 17% | 51% | 1000 nM | 1% |  |  |
| CC(C)c1cc(/C=C/c2ccc(F)cc2)cc(C(C)C)c1O | 12% | < 10 µM | 74% | 40% | > 1000 nM |  |  |  |
| C/C(=C\c1cc(C)c(O)c(C)c1)c1ccc(F)cc1 |  | 0.63 µM |  |  | 430 nM |  |  |  |
| Cc1cc(/C=C/c2ccc(F)cc2F)cc(C)c1O |  | 0.71 µM |  | 100% | < 1000 nM | 25% |  |  |
| Cc1cc(/C=C/c2cccc(C(=O)O)c2)cc(C)c1O | 0% | > 10 µM | 0% | 0% | > 1000 nM |  |  |  |
| Cc1cc(/C=C/C(=O)c2ccc(F)cc2)cc(C)c1O | 43% | < 10 µM | 71% | 33% | > 1000 nM |  |  |  |
| CC(C)c1cc(/C=C/c2cccnc2)cc(C(C)C)c1O |  | < 10 µM |  |  | 200 nM |  |  |  |
| CC(C)(C)c1cc(/C=C2\CCOC2=O)cc(C(C)(C)C)c1O |  | 0.11 µM |  |  |  |  |  |  |
| COc1ccc(/C=C/c2cc(C(C)C)c(O)c(C(C)C)c2)cc1 | 18% | < 10 µM | 84% |  | < 1000 nM |  | 13% | 71% |
| Cc1cc(/C=C/c2ccccn2)cc(C)c1O |  | 2.5 µM |  |  | < 1000 nM |  | 29% | 82% |
| Cc1cc(/C=C/c2cccc3ccccc23)cc(C)c1O |  |  |  | 94% | < 1000 nM | 27% |  |  |
| COc1ccccc1/C=C/c1cc(C)c(O)c(C)c1 |  | 1.1 µM |  |  | 100 nM |  |  |  |
| CC(C)(C)c1cc(C(=O)c2cccs2)cc(C(C)(C)C)c1O [PRIFELONE] |  | 0.0057 µM |  |  | 4800 nM |  |  |  |
| Cc1cc(/C=C2\CCOC2=O)cc(C)c1O | 0% | > 10 µM | 0% | 1% | > 1000 nM |  |  |  |
